# Test results published in ChEMBL document CHEMBL3870363, “Systematic Study of Effects of Structural Modifications on the Aqueous Solubility of Drug-like Molecules” (ACS Med Chem Lett, 2017).
# What was measured:
# [1] = Aqueous solubility of the compound in Britton-Robinson buffer at pH 6.5 measured after 2 days by saturation shake flask based UV-vis spectroscopy; format: physicochemical
# Outline: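 Shake-flask method: saturated solutions formed by stirring 2 days in Britton–Robinson buffer (pH 6.5), then filtered through a 0.2 μm pore syringe filter and quantified by UV–vis. Piroxicam served as a repeated control.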
# [2] = Equilibrium solubility of the compound in Britton-Robinson buffer stirred for 6 hrs followed by sedimentation for 18 hrs by saturation shake flask based UV-vis spectroscopy; format: physicochemical
# [3] = target: T1, Macrophage migration inhibitory factor (Homo sapiens, UniProt P14174); assay: Inhibition of recombinant human MIF tautomerase activity expressed in Escherichia coli assessed as borate-enol complex formation using 4-hydroxyphenyl pyruvic acid as substrate preincubated for 20 mins followed by substrate addition measured for 175 sec by spectrophotometric analysis
# T1 sequence (P14174 whole entry): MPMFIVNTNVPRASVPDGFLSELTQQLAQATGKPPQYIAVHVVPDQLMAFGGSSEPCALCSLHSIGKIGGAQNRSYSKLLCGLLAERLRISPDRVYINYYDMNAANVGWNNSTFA
SMILES,solubility thermodynamic at 48 h [1],solubility thermodynamic at 6 h [2],Ki [3]
CN1C(C(=O)Nc2ccccn2)=C(O)c2ccccc2S1(=O)=O [PIROXICAM],6.5 µg/mL,6.36 µg/mL,
O=C(O)c1cccc(Oc2cccc3nc(-c4cn(-c5ccc(O)c(F)c5)nn4)ccc23)c1,47.2 µg/mL,,
O=C(O)COc1ccc2nc(-c3cn(-c4ccccc4)nn3)ccc2c1,1050 µg/mL,,1370 nM
OCCOc1ccc2nc(-c3cn(-c4ccc(O)cc4)nn3)ccc2c1,2.6 µg/mL,,
COCCOc1ccc2nc(-c3cn(-c4ccc(O)cc4)nn3)ccc2c1,3.6 to 4 µg/mL,,
NCCOCCOc1ccc2nc(-c3cn(-c4ccc(O)cc4)nn3)ccc2c1.O=C(O)C(F)(F)F,13.9 µg/mL,,
Oc1ccc(-n2cc(-c3ccc4cc(OCCOCCN5CCOCC5)ccc4n3)nn2)cc1F,27.2 µg/mL,,
Oc1ccc(-n2cc(-c3ccc4ccccc4n3)nn2)cc1,2.2 µg/mL,,
COCCOc1cccc(Oc2cccc3nc(-c4cn(-c5ccc(O)c(F)c5)nn4)ccc23)c1,6.1 µg/mL,,24 nM
COCCOCCOc1ccc2nc(-c3cn(-c4ccc(O)cc4)nn3)ccc2c1,2.4 µg/mL,,147 nM
Oc1ccc(-n2cc(-c3ccc4cc(OCC5CCCCO5)ccc4n3)nn2)cc1 (stereo not drawn),3.4 µg/mL,,270 nM

# Next, values leading:
solubility thermodynamic at 48 h [1],solubility thermodynamic at 6 h [2],Ki [3],SMILES
37 µg/mL,,,O=C(O)COc1ccc2nc(-c3cn(-c4ccc(O)c(F)c4)nn3)ccc2c1
9.1 µg/mL,,,NCCOCCOc1ccc2nc(-c3cn(-c4ccc(O)c(F)c4)nn3)ccc2c1.O=C(O)C(F)(F)F
3.7 µg/mL,,,NCCOc1ccc2nc(-c3cn(-c4ccc(O)cc4)nn3)ccc2c1.O=C(O)C(F)(F)F
19.2 µg/mL,,,O=C(O)CCCOc1ccc2nc(-c3cn(-c4ccc(O)c(F)c4)nn3)ccc2c1
365 µg/mL,,,O=C(O)COc1ccc2nc(-c3cn(-c4ccc(O)cc4)nn3)ccc2c1
867 µg/mL,,37 nM,O=C(O)COCCOc1ccc2nc(-c3cn(-c4ccc(O)c(F)c4)nn3)ccc2c1
